This note sets out measurements from ChEMBL document CHEMBL1649452, “The chromosomal toxin gene yafQ is a determinant of multidrug tolerance for Escherichia coli growing in a biofilm” (2009).

Values after ≈ are worked out from the molar mass of the structure shown. Active and inactive are the calls of the source.

Test [1] has as its system Escherichia coli. The test can be described thus: Bactericidal activity against yafQ gene-deficient Escherichia coli K-12 BW25113 biofilm assessed as log reduction of viable cells after 24 hrs. The class given is functional, organism-based. The essentials:
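Biofilms grown on the 96-peg polystyrene lid of a Calgary biofilm device. Inoculum was a 1.0 McFarland suspension diluted 30-fold in growth medium (~1.0 × 10^7 CFU/ml). Grown 24 h at 37°C, 125 rpm, 95% humidity, then saline-rinsed and exposed to twofold antibiotic dilutions. Rinsed twice, sonicated 5 min in LB + 1% Tween 20, plated on LB agar ≥24 h at 37°C. Mean log killing taken from viable counts.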

Test [2] deals with Escherichia coli. The test can be described thus: Bactericidal activity against Escherichia coli K-12 BW25113 biofilm harboring pCA24N ptac::yafQ plasmid assessed as log reduction of viable cells after 24 hrs pretreated with 5 uM of IPTG for 4 hrs. It is filed as functional, organism-based. The essentials:
(§1)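 Biofilms grown 24 h at 37°C, 125 rpm, 95% humidity on Calgary device pegs from ~1.0 × 10^7 CFU/ml inoculum. Strain carries IPTG-inducible pCA24N vector, grown with 30 μg/ml chloramphenicol. Biofilms were rinsed, then induced 4 h at 37°C, 125 rpm in LB with chloramphenicol and 5 μM IPTG before twofold antibiotic dilutions. Survivors were recovered by sonication in LB plus 1% Tween 20 and plated; mean log killing calculated.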

Test [3] relates to Escherichia coli. The test can be described thus: Antimicrobial activity against Escherichia coli K-12 BW25113 by broth microdilution method. The class given is functional. The essentials:
(§2)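 Broth microdilution MIC per CLSI protocol; wild-type and ΔyafQ strains from Keio collection, stored at −70°C in LB with 8% DMSO, cultured on LB agar at 37°C.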

Test [4] has as its system Escherichia coli. The test can be described thus: Antimicrobial activity against yafQ gene-deficient Escherichia coli K-12 BW25113 by broth microdilution method. The class given is functional. Put shortly:
as §2
(In general: In broth dilution the organism is exposed to a series of concentrations in liquid medium.)

The test system of test [5] is Escherichia coli. The test can be described thus: Bactericidal activity against yafQ gene-deficient Escherichia coli K-12 BW25113 biofilm assessed as log reduction of viable cells after 24 hrs relative to wild-type Escherichia coli K-12 BW25113. It is filed as functional. Put shortly:
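Biofilms grown 24 h at 37°C, 125 rpm, 95% humidity on Calgary device pegs from ~1.0 × 10^7 CFU/ml inoculum (1.0 McFarland diluted 30-fold). After a saline rinse, biofilms went into twofold antibiotic dilutions, were rinsed twice, and sonicated 5 min in LB with 1% Tween 20. Survivors were counted on LB agar after ≥24 h at 37°C. Mean log killing compared with wild type; significance required ≥50-fold difference and non-overlapping SDs.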

The subject of test [6] is Escherichia coli. The test can be described thus: Effect on survival of Escherichia coli K-12 BW25113 biofilm harboring pCA24N ptac::yafQ plasmid assessed as increase in cell survival after 24 hrs pretreated with 5 uM of IPTG for 4 hrs relative to wild-type Escherichia coli K-12 […]. The class given is functional. The essentials:
as §1

For test [7], the system named is Escherichia coli. The test can be described thus: Bactericidal activity against yafQ gene-deficient Escherichia coli K-12 BW25113 stationary-phase planktonic cell assessed as log reduction of viable cells after 24 hrs. The class given is functional, organism-based. The essentials: (§3)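 Stationary-phase planktonic cells from LB grown 18–20 h at 225 rpm, 37°C, then pelleted and resuspended at 2× concentration in fresh medium. 100 μl cells added to 100 μl of 2× twofold antibiotic dilutions. Starting counts by viable plating. Recovery, dilution and counting as for biofilms (LB + 1% Tween 20, LB agar ≥24 h at 37°C); mean log killing calculated.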

The test system of test [8] is Escherichia coli. The test can be described thus: Bactericidal activity against Escherichia coli K-12 BW25113 stationary-phase planktonic cell assessed as log reduction of viable cells after 24 hrs. It is filed as functional, organism-based. Put shortly:
as §3

The MIC is the smallest concentration in the dilution series that meets the test's criterion for growth inhibition. Read a low MIC as greater potency.

Consider `CO[C@H]1/C=C/O[C@@]2(C)Oc3c(C)c(O)c4c(O)c(c(/C=N/N5CCN(C)CC5)c(O)c4c3C2=O)NC(=O)/C(C)=C\C=C\[C@H](C)[C@H](O)[C@@H](C)[C@@H](O)[C@@H](C)[C@H](OC(C)=O)[C@@H]1C` [RIFAMPIN], for which the outcome in test [1] and in test [2] was Active. Further, the MIC in test [3] and in test [4] was 16 µg/mL (≈ 19.4 µM) throughout.
Take `Cc1nnc(SCC2=C(C(=O)O)N3C(=O)[C@@H](NC(=O)Cn4cnnn4)[C@H]3SC2)s1` [CEFAZOLIN]: the FC in test [5] was found to be 2400. Also, in test [6], the “fold change (FC)” value amounted to 10000. In addition, the result in test [2] was inactive. The MIC in test [3] and in test [4] was 4 µg/mL (≈ 8.8 µM) throughout. For the same compound, the outcome in test [7] and in test [8] was Active.
Take `C[C@H]1c2cccc(O)c2C(=O)C2=C(O)[C@]3(O)C(=O)C(C(N)=O)=C(O)[C@@H](N(C)C)[C@@H]3[C@@H](O)[C@@H]21.O` [DOXYCYCLINE]: the result in test [1] and in test [2] was Active. Further, the MIC came out at 4 µg/mL in test [3] and 3 µg/mL in test [4].
For `NC[C@H]1O[C@H](O[C@H]2[C@H](O)[C@@H](O[C@H]3O[C@H](CO)[C@@H](O)[C@H](N)[C@H]3O)[C@H](N)C[C@@H]2N)[C@H](N)C[C@@H]1O` [TOBRAMYCIN], the FC in test [5] worked out at 760. The “fold change (FC)” value in test [6] amounted to 3300. Also, in test [2], the outcome was inactive. For the same compound, the minimal inhibitory concentration (MIC) was 1.5 µg/mL (≈ 3.21 µM) in test [3] and 2 µg/mL (≈ 4.28 µM) in test [4]. Besides, the outcome in test [7] and in test [8] was Active.
